Most compounds without a hit are left out; they make up all but 2.6% or so of the library.
STEP inh: STEP (human) phosphatase inhibition. 360,000 compounds, 0.25% hits. P54829. inhibition, % at 20 µM. recombinant STEP, OMFP fluorogenic substrate, fluorescence;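 active = inhibition at 20 µM, scaled per plate between control wells, above about 37%, limit read from the data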
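Material: STEP (striatal-enriched tyrosine phosphatase) enzyme, cell-free; Compound dosing: 20 µM single dose in 1% DMSO; Technique: fluorescence read at 480 nm ex / 540 nm em; Times: reaction 20 min, ambient temperature; Medium: 50 mM Bis-Tris pH 6.0 with 2.5 mM DTT and 0.005% Tween 20; Also added: OMFP at 25 µM.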
rCAG RNA binder: binds r(CAG) RNA repeats; r(CAG) RNA repeat, TO-PRO-1 dye displacement fluorescence; inhibition, % at 3 µM; 370,000 compounds, 1.3% hits;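 active = inhibition above the plate cutoff, the mean of all test compounds on that plate plus 3 SD, cut at about 35% in these data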;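 also: higher means more dye released from RNA so lower well fluorescence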
Scp1 inh: blocks human Scp-1 phosphatase activity | 340,000 compounds, 0.88% hits | Recombinant Scp1, phosphopeptide, malachite green phosphate absorbance | inhibition, % at 20 µM;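 active = inhibition above about 50% at 20 µM, limit read from the data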
Target sequence (Q9GZU7 76-261 limits assumed): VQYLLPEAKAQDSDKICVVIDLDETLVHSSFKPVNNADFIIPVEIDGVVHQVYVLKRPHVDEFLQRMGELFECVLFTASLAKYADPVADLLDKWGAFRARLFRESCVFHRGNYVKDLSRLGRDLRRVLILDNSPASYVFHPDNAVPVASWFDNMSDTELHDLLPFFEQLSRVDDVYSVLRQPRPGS
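Material – SCP-1 phosphatase catalytic domain, residues 76-261 · Buffer or medium – Acidic Tris acetate buffer with magnesium and detergent · Also added – Phospho 17-mer peptide substrate · Compound – single 20 µM dose, 1% DMSO · Times – 45 min room-temperature reaction, 5 min colour, 30 min stabiliser · Technique – Phosphate-binding colour reagent, absorbance read at 630 nm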
NadD block: NadD (S. aureus) enzyme inhibition | 360,000 compounds, 0.78% hits | purified NadD enzyme, colorimetric absorbance read-out | inhibition, % at 20 µM; in the data active = inhibition above about 26%
LMPTP inh: LMPTP (human) inhibition. inhibition, % at 20 µM. recombinant LMPTP-A, OMFP fluorogenic substrate, fluorescence intensity. 360,000 compounds, 0.22% hits;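 active = compounds that cut the enzyme signal by at least half of the control window in the single-dose screen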
Target sequence (P24666 whole entry, looked up): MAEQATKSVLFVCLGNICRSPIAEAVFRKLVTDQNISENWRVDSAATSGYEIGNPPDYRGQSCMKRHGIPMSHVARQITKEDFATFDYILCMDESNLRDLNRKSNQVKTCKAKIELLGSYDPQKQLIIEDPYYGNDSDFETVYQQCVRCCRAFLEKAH
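Test system – LMPTP-A phosphatase enzyme · Quantity – 0.625 nM LMPTP-A final · Reagent – OMFP substrate, 400 µM final · Dosing – one test concentration per compound, 20 µM, with 3% DMSO overall · Timing – 50 min enzyme reaction at room temperature, protected from light · Detection – fluorescence intensity · Controls – substrate-only low control, DMSO enzyme-plus-substrate high control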
Scp1 confirm: confirmation of human Scp-1 phosphatase inhibitors; recombinant SCP-1 catalytic domain, phosphate release, malachite green absorbance; shares compounds with Scp1 inh; AID 540281; 2,500 compounds, 61% hits; inhibition, % at 20 µM
Scp-1 MG ctr: colorimetric interference in Scp-1 counter-screen; Colorimetric interference counterscreen, malachite green absorbance 630 nm; shares compounds with Scp1 inh; apparent inhibition (interference), % at 20 µM; 2,500 tested, under 10 active; AID 540313;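 also: compounds added after enzyme reaction finished so only phosphate colour detection is probed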
Scp1 DSF: validation of human Scp-1 inhibitors by thermal shift binding | shares compounds with Scp1 inh | Recombinant SCP1, Sypro Orange thermal shift Tm | thermal shift relative to vanadate control, % at 40 µM | 1,500 compounds, 25% hits | AID 540329;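 active = substances whose mean melting-temperature shift, as a percentage of the reference inhibitor's shift, reaches about 5.3%, limit read from the data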
Each line names hits and unclear results; the compound was inactive in the other large screens (follow-up assays come after a bar, where shown).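 The calls were made as follows, unless noted: active = inhibition of at least 30% at 20 µM; inactive = the rest.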

Cc1ccc(CNC(=O)CCS(=O)(=O)c2ccc3c(c2)oc(=O)n3C)cc1	none
O=C1N(Cc2ccccc2)c2ccccc2C12CCCc1oc(CCc3ccccc3)nc12 (stereo not drawn)	none (no result: STEP inh, Scp1 inh, NadD block, LMPTP inh)
O=C(O)c1cccc(N2C(=O)C3CC=CCC3C2=O)c1 (stereo not drawn)	none
O=C(N/N=C/c1ccncc1)c1cccc(NC(=O)c2ccccc2Cl)c1	none
O=C(CCS(=O)(=O)c1ccc(Br)cc1)NCc1cccs1	Scp1 inh 87 | Scp1 confirm 68 | Scp-1 MG ctr inactive | Scp1 DSF inactive
N#C/C(=C\c1cc2c(cc1Br)OCO2)c1ccc(C(=O)O)cc1	Scp1 inh 52 | Scp1 confirm 68 | Scp-1 MG ctr inactive | Scp1 DSF inactive
O=C(CCN1C(=O)C2C3C=CC(C3)C2C1=O)NCc1cccnc1 (stereo not drawn)	Scp1 inh 60 | Scp1 confirm inactive | Scp-1 MG ctr inactive
O=C(CSc1ccc(Cl)cc1)N1CCOCC1	none
Cc1ccc(C(c2ccc(C)c(C)c2)C(O)C2OC(=O)C(O)C2O)cc1C (stereo not drawn)	Scp1 inh 53 | Scp1 confirm inactive | Scp-1 MG ctr inactive
CCOc1ccc(/C=C2\SC(=S)N(CCC(=O)Nc3ccc(C(=O)O)cc3)C2=O)cc1	STEP inh 45.1, Scp1 inh 87.7, LMPTP inh 66.5 | Scp1 confirm 60.1 | Scp-1 MG ctr inactive | Scp1 DSF inactive
Cc1ccc(NC(=O)CN2C(=O)N/C(=C/c3ccco3)C2=O)cc1	Scp1 inh 76 | Scp1 confirm inactive | Scp-1 MG ctr inactive
CCC(C)N(C(=O)CSc1nnc(-c2cc(OC)c(OC)c(OC)c2)o1)C(C)CC (stereo not drawn)	none (no result: STEP inh, Scp1 inh, NadD block, LMPTP inh)
Cc1nc2ccc(C(=O)O)cc2c2c1CC(C)S2 (stereo not drawn)	Scp1 inh 79 | Scp1 confirm 61 | Scp-1 MG ctr inactive | Scp1 DSF inactive
C=CCOC(=O)N[C@H](c1cccc(OC)c1)[C@H](C)/C=C/CC(=O)OC	none (no result: STEP inh, Scp1 inh, NadD block, LMPTP inh)
Nc1cc([N+](=O)[O-])ccc1N1C(=O)CCCC1=O	Scp1 inh 64 | Scp1 confirm 49 | Scp-1 MG ctr inactive | Scp1 DSF inactive
Cc1ccc(C(=O)N2CCN(c3ncnc4c(C)csc34)CC2)cc1	Scp1 inh 58 | Scp1 confirm inactive | Scp-1 MG ctr inactive
O=C(c1cccc(F)c1F)N(Cc1ccccn1)CC1CCCO1 (stereo not drawn)	none (no result: STEP inh, Scp1 inh, NadD block, LMPTP inh)
COc1cc(/C=C2/SC(=O)NC2=O)ccc1Oc1ccc([N+](=O)[O-])cc1[N+](=O)[O-]	none
Cc1nc(S/C(=C/c2ccc(-c3ccc(Cl)cc3)o2)C(=O)O)n[nH]1	none
Cc1ccc(NC(=O)CN2C(=O)S/C(=C\c3cc(Cl)c(OCC(=O)O)c(Cl)c3)C2=O)cc1	STEP inh 98.1, Scp1 inh 89.5, NadD block 27.8, LMPTP inh 84.8 | Scp1 confirm 57.4 | Scp-1 MG ctr inactive | Scp1 DSF inactive
O=Cc1ccc(OCc2cccc(C(F)(F)F)c2)cc1O	Scp1 inh 61.6 | Scp1 confirm inactive | Scp-1 MG ctr inactive
O=c1[nH]c2ccccc2c2nc3ccccn3c12	none
CC(=C/C(=O)O)/C=C/c1ccc(Cl)o1	Scp1 inh 61 | Scp1 confirm 54 | Scp-1 MG ctr inactive | Scp1 DSF inactive
O=C(N/N=C/c1cccc(OC2CSC2)c1)c1ccccc1O	Scp1 inh 96 | Scp1 confirm 59 | Scp-1 MG ctr inactive | Scp1 DSF inactive
COc1ccccc1N=C1SC(C(=O)Nc2cccc(Cl)c2Cl)C(N)=C1C(N)=O (stereo not drawn)	none
O=C(CCc1ccccc1)N[C@H]1[C@H](OC(=O)c2ccco2)CCC[C@@]12C(=O)N(Cc1ccccc1)c1ccccc12	none (no result: STEP inh, Scp1 inh, NadD block, LMPTP inh)
CCNc1nc(NCC)n2c(SCC(=O)Nc3ccc(OC(F)F)cc3)nnc2n1	Scp1 inh 67.6 | Scp1 confirm 39.0 | Scp-1 MG ctr inactive | Scp1 DSF inactive
Cc1cc(C(=O)Nc2ccccc2C(=O)O)ccc1NC(=O)COc1ccccc1Cl	Scp1 inh 80 | Scp1 confirm 52 | Scp-1 MG ctr inactive | Scp1 DSF 6.7
Cc1cc(Br)ccc1SCC(=O)OCC(=O)NCc1ccco1	Scp1 inh 75 | Scp1 confirm 61 | Scp-1 MG ctr inactive | Scp1 DSF inactive
Cc1cc(N2C(=O)C(O)=C(C(=O)c3ccco3)C2c2cccc(O)c2)no1 (stereo not drawn)	none
N#Cc1c(N)nc2c(c1N)CC(CO)O2 (stereo not drawn)	Scp1 inh 56 | Scp1 confirm inactive | Scp-1 MG ctr inactive
O=C(N/N=C/c1ccncc1)c1ccc(NC(=O)c2cccc(Cl)c2)cc1	Scp1 inh 68 | Scp1 confirm 35 | Scp-1 MG ctr inactive | Scp1 DSF 15
CC(=O)c1nnn(-c2ccccc2C#N)c1C	Scp1 inh 65 | Scp1 confirm inactive | Scp-1 MG ctr inactive
Cc1nc2ccccn2c1C(=O)N/N=C/c1ccc([N+](=O)[O-])o1	Scp1 inh 67 | Scp1 confirm 53 | Scp-1 MG ctr inactive | Scp1 DSF 12
Cc1ccc(S(=O)(=O)N(C)C)cc1NC(=O)c1cc(-c2ccco2)nc2ccccc12	none (no result: rCAG RNA binder)
O=C(O)c1cccc2c1/C(=N/Nc1ccc([N+](=O)[O-])cc1[N+](=O)[O-])c1ccccc1-2	Scp1 inh 85.6 (no result: rCAG RNA binder) | Scp1 confirm 56.5 | Scp-1 MG ctr inactive | Scp1 DSF 12.0
O=C(NCC1CCCO1)c1ccc([N+](=O)[O-])o1 (stereo not drawn)	Scp1 inh 63 | Scp1 confirm inactive | Scp-1 MG ctr inactive
CN(/N=C/c1ccncc1)c1cnn(-c2ccc(F)c(Cl)c2)c(=O)c1Cl	Scp1 inh 54 | Scp1 confirm inactive | Scp-1 MG ctr inactive
COc1ccccc1-n1cnc2c(c1=O)c1nc3ccccc3nc1n2-c1ccc(C)cc1	Scp1 inh 87 | Scp1 confirm 34 | Scp-1 MG ctr inactive | Scp1 DSF inactive
Cc1cc(C)n(-c2nc3ccccc3s2)n1	none
CCOc1ccccc1OCC(=O)NCc1ccco1	Scp1 inh 58 | Scp1 confirm 60 | Scp-1 MG ctr inactive | Scp1 DSF inactive
O=C(Nc1ccc(Br)cn1)c1coc(=O)c(Br)c1	Scp1 inh 69 | Scp1 confirm inactive | Scp-1 MG ctr inactive
COc1ccc2cc3c(N)nn(C(=O)c4ccccc4[N+](=O)[O-])c3nc2c1	none
C/C=C\C=C\C(=O)N1CC2(CC(c3cccc(NC(=O)CC)c3)=NO2)C[C@H]1C(N)=O (stereo partly drawn)	Scp1 inh 69.7 | Scp1 confirm 65.7 | Scp-1 MG ctr inactive | Scp1 DSF inactive

Bioassay records deposited in PubChem BioAssay by several laboratories.
